Values belong to the compound of their own block, whether it stands above or below them. Calls of active or inactive are those of the source. The rule behind the calls is not given here.
Experiments:
[1] = target: Heat shock protein beta-1 (Homo sapiens) (UniProt P04792); experiment: Binding affinity to pure Hsp27 in human SKBR3 cell lysate at 2 uM after 1 hr by Western blot analysis; details: SK-BR-3
[2] = target: Heat shock protein beta-1 (Homo sapiens) (UniProt P04792); experiment: Inhibition of Hsp27 phosphorylation in human SKBR3 cells at 0.5 to 1 uM after 24 hrs by Western blot analysis; details: SK-BR-3
[3] = target: Heat shock protein beta-1 (Homo sapiens) (UniProt P04792); experiment: Binding affinity to pure Hsp27 in human SKBR3 cell lysate at 25 to 50 uM after 1 hr by Western blot analysis; assay type: cell-free; details: SK-BR-3
Method in brief: (§1)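 Pure proteins, 10 μM bovine brain tubulin or recombinant Hsp27, were tested in separate experiments. Each was incubated with 2 μM biotinylated probe for 1 h at room temperature, then with neutravidin resin for 30 min. After five washes with binding buffer, bound protein was eluted twice with buffer containing compound at 25 and 50 μM. Eluates and resin were denatured, run on SDS-PAGE, transferred to PVDF and probed with α-/β-tubulin or Hsp27 antibodies.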

Bos taurus [4] = organism: Bos taurus; experiment: Binding affinity to bovine brain tubulin at 2 uM after 1 hr by SDS-PAGE analysis in preincubated with 10 uM colchicine
Method in brief: (§2)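 Bovine brain tubulin (10 μM) was preincubated with 10 μM colchicine or paclitaxel for 1 h at room temperature. It was then incubated with 2 μM biotinylated probe in binding buffer for 1 h at room temperature and loaded onto a neutravidin resin column for 30 min. The resin was washed five times with binding buffer, then twice with buffer containing compound (25, 50 μM). Eluates and resin were analysed by SDS-PAGE and Western blot with tubulin antibody.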

SK-BR-3 [5] = experiment: Binding affinity to pure beta-tubulin in human SKBR3 cell lysate at 25 to 50 uM after 1 hr by Western blot analysis; assay type: cell-free
Method in brief: as §1

Bos taurus [6] = organism: Bos taurus; experiment: Binding affinity to bovine brain tubulin at 2 uM after 1 hr by SDS-PAGE analysis in preincubated with 10 uM paclitaxel
Method in brief: as §2

SK-BR-3 [7] = experiment: Binding affinity to beta-tubulin in human SKBR3 cell lysate at 25 uM after 30 mins by mass spectrometric analysis; assay type: cell-free
Method in brief: (§3)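 SKBR-3 cells (1.0 × 10^7) were lysed in NP-40 buffer with protease inhibitors and sonicated. Lysate was incubated with biotinylated probe (25 μM final) for 1 h at room temperature, then with neutravidin resin for 30 min. After five binding-buffer washes, bound proteins were eluted with buffer containing compound at 25 and 50 μM. Resin was boiled in SDS buffer. Samples were run on SDS-PAGE and silver-stained; bands were trypsin-digested in-gel and analysed by LC-QTOF/MS.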

SK-BR-3 [8] = experiment: Binding affinity to alpha-tubulin in human SKBR3 cell lysate at 25 uM after 30 mins by mass spectrometric analysis; assay type: cell-free
Method in brief: as §3

[9] = target: Heat shock protein beta-1 (Homo sapiens) (UniProt P04792); experiment: Binding affinity to Hsp27 in human SKBR3 cell lysate at 25 uM after 30 mins by mass spectrometric analysis; assay type: cell-free; details: SK-BR-3
Method in brief: as §3

SK-BR-3 [10] = experiment: Binding affinity to pure alpha-tubulin in human SKBR3 cell lysate at 25 to 50 uM after 1 hr by Western blot analysis; assay type: cell-free
Method in brief: as §1

SK-BR-3 [11] = experiment: Growth inhibition of human SKBR3 cells after 48 hrs by MTT assay; assay type: functional, cell-based; details: SK-BR-3, 48 h
Method in brief: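 Cells were seeded for 24 h, then exposed to a range of compound concentrations (DMSO ≤0.1% final) for 48 h. MTT (0.5 mg/mL) was added for 2 h, formazan was dissolved in DMSO and A570 read. Six replicates; IC50 from nonlinear regression.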

Tubulin (Homo sapiens) [12] = target: T1, Tubulin (Homo sapiens) (UniProt P68371+Q9H4B7+P0DPH7+P68366+Q13509+Q71U36+P04350+Q3ZCM7+P07437+P68363+Q9BQE3+Q6PEY2+Q13885+Q9BVA1+Q9BUF5); experiment: Inhibition of tubulin polymerization in human SKBR3 cells assessed as decrease in microtubule density at 0.5 to 1 uM after 12 hrs by fluorescence microscopic analysis; assay type: cell-based; details: SK-BR-3
Method in brief: (§4)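 SKBR-3 cells in chamber slides were grown to 70% confluence, then treated with 0.5 or 1 μM compound for 12 and 24 h; untreated cells and 0.05 μM nocodazole served as controls. Cells were fixed in 4% paraformaldehyde, permeabilized with 0.2% Triton X-100 and blocked with 2% goat serum. They were stained with biotinylated anti-tubulin (1:200, overnight 4 °C) plus Alexa Fluor 488 streptavidin and imaged by fluorescence microscopy.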

Bos taurus [13] = organism: Bos taurus; experiment: Inhibition of bovine brain tubulin polymerization after 20 mins by spectrophotometric analysis
Tubulin (Homo sapiens) [14] = target: T1, Tubulin (Homo sapiens); experiment: Inhibition of tubulin polymerization in human SKBR3 cells assessed as microtubule disorganization at 0.5 to 1 uM after 24 hrs by fluorescence microscopic analysis; assay type: cell-based; details: SK-BR-3
Method in brief: as §4

Tubulin (Homo sapiens) [15] = target: T1, Tubulin (Homo sapiens); experiment: Inhibition of tubulin polymerization in human SKBR3 cells assessed as decrease in microtubule density at 0.5 to 1 uM after 24 hrs by fluorescence microscopic analysis; assay type: cell-based; details: SK-BR-3
Method in brief: as §4

Tubulin (Homo sapiens) [16] = target: T1, Tubulin (Homo sapiens); experiment: Inhibition of tubulin polymerization in human SKBR3 cells assessed as microtubule disorganization at 0.5 to 1 uM after 12 hrs by fluorescence microscopic analysis; assay type: cell-based; details: SK-BR-3
Method in brief: as §4

[17] = target: Heat shock protein beta-1 (Homo sapiens) (UniProt P04792); experiment: Induction of Hsp27 phosphorylation in human SKBR3 cells at 50 to 100 nM after 24 hrs by SDS-PAGE analysis; assay type: cell-based; details: SK-BR-3
Method in brief: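 SKBR-3 cells were treated for 24 h with 50 and 100 nM nocodazole, with compound or KRIBB3 run alongside. Lysates (50 μg protein) were separated on 12% SDS-PAGE and transferred to PVDF. Membranes were blocked 1 h and probed for pSer78 Hsp27, with total Hsp27 and actin as loading controls, then detected by HRP secondary and ECL.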

Chain of Heat shock protein beta-1 (Homo sapiens) (P04792 whole entry): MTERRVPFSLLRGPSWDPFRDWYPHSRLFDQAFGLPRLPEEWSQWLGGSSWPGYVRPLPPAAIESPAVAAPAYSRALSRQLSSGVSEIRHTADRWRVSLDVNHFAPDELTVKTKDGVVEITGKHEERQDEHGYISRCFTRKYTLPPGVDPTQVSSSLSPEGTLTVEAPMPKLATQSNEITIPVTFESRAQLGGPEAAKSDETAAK

Activity [1]: Active | inhibition [2]: Active
Compound: CCc1cc(-c2oncc2-c2ccc(OC)cc2)c(O)cc1OC

Activity [3]: Active | Activity (Bos taurus [4]): inactive | Activity (Bos taurus [6]): Active | Activity [9]: Active | IC50 (SK-BR-3 [11]): 2 µM
Compound: Cc1ccc(C)c(COc2cc(NC(=O)c3ccc4c(c3)OCO4)ccc2N(CCCCCCNC(=O)CCCC[C@H]2SC[C@H]3NC(=O)N[C@H]32)S(C)(=O)=O)c1
Activity (SK-BR-3 [5]): Active | Activity (SK-BR-3 [7]): Active | Activity (SK-BR-3 [8]): Active | Activity (SK-BR-3 [10]): Active

inhibition (Tubulin (Homo sapiens) [12]): Active | inhibition (Bos taurus [13]): Dose-dependent effect | inhibition (Tubulin (Homo sapiens) [14]): Active | inhibition (Tubulin (Homo sapiens) [15]): Active | inhibition (Tubulin (Homo sapiens) [16]): Active
Compound: Cc1ccc(C)c(COc2cc(NC(=O)c3ccc4c(c3)OCO4)ccc2N(C)S(C)(=O)=O)c1

IC50 (SK-BR-3 [11]): 62.9 µM
Compound: CN(c1ccc(NC(=O)c2ccc3c(c2)OCO3)cc1OCc1ccccc1)S(C)(=O)=O

IC50 (SK-BR-3 [11]): 121 µM
Compound: Cc1ccc(C)c(COc2cc(NC(=O)Cc3ccccc3)ccc2N(C)S(C)(=O)=O)c1

Activity [17]: Active
Compound: COC(=O)Nc1nc2cc(C(=O)c3cccs3)ccc2[nH]1

Source: ChEMBL document CHEMBL2057143, “Identification of a class of novel tubulin inhibitors” (J Med Chem, 2012)
